Source: PubChem
Shown are actives, neighbours in structure and some others; about 2.3% of the full set was active somewhere.
PP1 counter: PP1-alpha phosphatase inhibitors, primary screen, counter-screen for PP5 inhibitor project, biochemical, fluorescence, OMFP substrate, single point; inhibition, % at 6.7 µM; purified PP1alpha; Serine/threonine-protein phosphatase PP1-alpha catalytic subunit (Homo sapiens), P62136; 0.9% of 320,000 active;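 active means inhibition above the mean inhibition of all tested compounds plus 3 SD, computed separately for each screening campaign, cut at about 15% in these data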
UCH37 DUB inh: inhibitors of human UCH37 deubiquitinase, primary screen, biochemical, Ub-AMC cleavage, fluorescence | Ubiquitin carboxyl-terminal hydrolase isozyme L5 (Homo sapiens), Q9Y5K5 | purified proteasome/UCH37 | 0.33% of 330,000 active | inhibition, % (concentration not given with the values) | AID 588478, 2011;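 active means mean inhibition over replicate wells above about 20%, limit read from the data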;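 further: 0% = compound-free wells with enzyme and 100% = wells lacking proteasome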
Target sequence (Q9Y5K5 whole entry, looked up): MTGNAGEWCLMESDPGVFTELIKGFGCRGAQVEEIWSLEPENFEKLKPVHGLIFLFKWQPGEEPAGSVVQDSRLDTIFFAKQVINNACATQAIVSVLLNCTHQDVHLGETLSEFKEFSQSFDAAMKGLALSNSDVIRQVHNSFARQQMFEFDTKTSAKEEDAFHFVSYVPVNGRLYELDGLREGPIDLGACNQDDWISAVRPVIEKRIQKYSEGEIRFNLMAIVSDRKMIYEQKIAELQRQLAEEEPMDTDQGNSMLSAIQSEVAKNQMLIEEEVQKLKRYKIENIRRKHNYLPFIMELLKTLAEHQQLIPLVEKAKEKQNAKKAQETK
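Test system – human UCH37 enzyme supplied as purified proteasome complex · Incubation – 30 min preincubation with enzyme, 25 min cleavage at room temperature · Detection – AMC fluorescence from Ub-AMC cleavage, excitation 355 nm, emission 460 nm · Benchmarks – no-proteasome wells (full inhibition) and compound-free wells (no inhibition)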
PREPL inh: PREPL enzyme inhibitors, primary screen, biochemical, fluorescence polarization | Prolyl endopeptidase-like (Homo sapiens), Q4J6C6 | recombinant PREPL, fluorescence polarization activity-based probe | inhibition, % at 5.96 µM | 0.68% of 320,000 active | AID 2751, 2010; in the data active means inhibition above about 43%;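 further: 0% = enzyme with DMSO and 100% = wells lacking enzyme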
UBC13 polyUb: UBC13 polyubiquitin chain formation inhibitors, primary screen, biochemical, TR-FRET, uHTS; Ubiquitin-conjugating enzyme E2 N (Homo sapiens), P61088; inhibition, % at 20 µM; 0.47% of 330,000 active; AID 485273, 2010; in the data active means inhibition above about 45%, passing the limit was not always enough
Target sequence (P61088 whole entry, looked up): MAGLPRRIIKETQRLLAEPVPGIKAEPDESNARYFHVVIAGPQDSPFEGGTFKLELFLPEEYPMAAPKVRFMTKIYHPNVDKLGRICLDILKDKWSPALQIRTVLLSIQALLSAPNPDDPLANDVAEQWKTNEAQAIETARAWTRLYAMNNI
PP5 inh: PP5 phosphatase inhibitors, primary screen, biochemical, fluorescence | Serine/threonine-protein phosphatase 5 (Homo sapiens), P53041 | purified PP5c, OMFP substrate fluorescence | inhibition, % at 6.7 µM | 0.18% of 320,000 active | AID 1987, 2009;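 active means inhibition above the campaign's mean inhibition across all tested compounds plus 3 SD, cut at about 9.5% in these data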;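 further: 0% = DMSO only and 100% = 100 µM cantharidin control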
CTSL1 counter: Fasciola hepatica cathepsin L1 inhibitors, primary screen, counter-screen for PFM18AAP inhibitor project, biochemical, QFRET, fluorogenic peptide substrate; recombinant F. hepatica cathepsin L1, Z-Leu-Arg-MCA fluorescence; inhibition, % at 5.96 µM; 0.49% of 300,000 active;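 active means inhibition above the mean of all tested compounds plus 3 SD, set per screening campaign, cut at about 17% in these data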;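 further: 0% = plate median of test compound wells and 100% = 1 µM Z-Phe-Ala-diazomethylketone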
* marks the source's active call; other numbers are inactive results; . = no result given.

SMILES	PP1 counter	UCH37 DUB inh	PREPL inh	UBC13 polyUb	PP5 inh	CTSL1 counter
COc1ccc(CCNC(=O)CC(C)=NNC(=O)c2cnccn2)cc1	.	1.0	.	.	.	.
Cc1cc(-c2csc(N)n2)c(C)n1CCC(C)C	16.1*	-1.0	40.8	-24.6	3.5	-0.7
COc1ccccc1-c1nnc(NC(=O)c2ccc(S(=O)(=O)N(C)C)cc2)o1	8.3	2.9	-6.3	-6.3	-0.2	4.7
CC[n+]1c(/C=C/c2ccc(N(C)C)cc2)ccc2ccccc21	5.4	23.4*	-2.4	.	8.8	-1.3
Cc1cc(C)cc(NC(=O)C2C3C=CC4(O3)C2C(=O)N(CCN2CCCCC2)C4C(=O)NC2CCCCC2)c1 (stereo not given)	0.4	0.9	4.6	0.0	-0.1	19.0*
COc1cc(C=NNc2nc3c(c(=O)n(C)c(=O)n3C)n2Cc2ccccc2)ccc1OC(=O)c1ccco1	.	-68.1	.	.	.	.
COc1ccc(C2c3ccc4ccccc4c3Oc3ncn(CCN4CCOCC4)c(=N)c32)cc1 (stereo not given)	3.7	8.3	43.6*	4.4	3.2	2.6
ON=C1CCC(=NO)c2nn(-c3ccccc3Cl)nc21	.	1.9	.	.	.	.
Cc1[nH][nH]c(=O)c1C(c1ccc(-c2ccc(F)cc2)o1)c1c(C)[nH][nH]c1=O	9.7	21.7*	3.4	-104.4	2.8	-7.2
CCOC(=O)CC(C)=NNC(=O)CNc1cccc(Cl)c1C	.	-0.6	.	.	.	.
Clc1ccc(N/N=C/c2cccnc2)cc1	1.4	.	6.9	4.9	-4.8	16.7*
CC(=O)NC(c1ccc(C(C)C)cc1)c1ccc2cccnc2c1O (stereo not given)	12.7	.	-36.5	-15.6	6.0	-0.9
CC(NC(=O)C(=O)N1CCOCC1)C(c1cccs1)N1CCN(c2ccc(F)cc2)CC1 (stereo not given)	-2.4	2.4	23.1	-1.5	1.3	26.3*
CCOC(=O)N1CCC(NC(=O)Cn2ncc3c2-c2cc(C)ccc2OC3)CC1	3.0	1.5	-4.0	3.2	2.7	-3.6
CCCCOc1ccc(S(=O)(=O)N2CCN(c3ccc(N4CCN(CC)CC4)nn3)CC2)cc1	-2.7	-64.2	5.8	24.3	2.4	18.0*
O=C(NN=Cc1ccco1)c1ccc(N2CCCC2=O)cc1	.	9.8	.	.	.	.
O=C(NC(O)C(=O)c1ccccc1)c1ccc(F)cc1 (stereo not given)	1.6	2.8	-4.5	-2.7	1.9	18.3*
COc1ccc(C=NNc2ncc(C(F)(F)F)cc2Cl)c(OC)c1OC	.	0.5	.	.	.	.
CCOC(=O)c1cc2c(s1)-c1c(C)cccc1OC2	0.3	-247.1	8.6	11.2	-4.3	18.1*
C#CCOCCOCCOCCNc1nc(N2CCN(C(=O)[C@H](CCCCN)n3cc([C@@H](N)C(C)CC)nn3)CC2)nc(N2CCN(C(=O)[C@H](CCCCN)n3cc([C@@H](N)CO)nn3)CC2)n1 (stereo not given in full)	14.3	.	7.0	46.3*	3.1	-3.6
O=[N+]([O-])c1ccc(Nc2nc(N/N=C/c3cccc(F)c3)nc(N3CCCC3)n2)cc1	8.3	.	46.9*	-24.0	1.0	-0.5
Cc1cc(N2C(=O)C(O)=C(C(=O)c3ccco3)C2c2cccnc2)no1 (stereo not given)	1.8	8.5	3.1	6.3	1.1	0.9
COc1cccc(C=NNc2nc(N3CCCC3)nc(N3CCCC3)n2)c1O	.	0.9	.	.	.	.
CC1CC(C)CN(C(=O)COC(=O)CN2C(=O)c3ccccc3C2=O)C1 (stereo not given)	.	1.5	8.0	-1.8	.	.
COc1ccc(NC(=O)C2(c3ccccc3)CCCC2)cc1	0.6	-1.2	-1.1	7.3	2.5	-1.2
COc1ccc(C=NNC(=O)c2ccccc2OC)cc1COc1ccccc1C	.	-6.5	.	.	.	.
CC(C)(C)c1ccc(Cn2nnc3c(=O)[nH]c(C4CCCN(C(=O)c5cccs5)C4)nc32)cc1 (stereo not given)	15.6*	4.6	12.0	-1.3	2.9	8.2
C=CCOc1cccc(C2C(C(=O)c3cc4ccccc4o3)=C(O)C(=O)N2c2cc(C)on2)c1 (stereo not given)	28.4*	-23.5	15.2	-4.9	1.5	1.7
